Experimental data taken from ChEMBL document CHEMBL1275556, “High prevalence of plasmid-mediated quinolone resistance genes qnr and aac(6')-Ib-cr in clinical isolates of Enterobacteriaceae from nine teaching hospitals in China” (2008).
In brackets after ≈: the same amount, converted by molar mass.

Tests used:
[1] = tested on: Klebsiella pneumoniae; test: Antimicrobial activity against aac(6')-Ib-cr-negative Klebsiella pneumoniae SY22 harboring GyrA S83I, ParC S80I mutant, wild-type GyrB and qnrS genes by agar dilution method in presence of Tazobactam; assay type: functional
In short: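 MICs measured by CLSI agar dilution (M7-A7) and interpreted against CLSI M100-S17 breakpoints. Strains were clinical Enterobacteriaceae isolates or the azide-resistant E. coli J53 recipient.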

[2] = tested on: Klebsiella pneumoniae; test: Antimicrobial activity against aac(6')-Ib-cr-positive Klebsiella pneumoniae SY26T harboring wild-type GyrA, ParC, GyrB and qnrB genes by agar dilution method in presence of Tazobactam; assay type: functional
In short: (§1)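 Transconjugants were made by conjugating a qnr/aac(6')-Ib-cr donor with azide-resistant E. coli J53. Selection used Trypticase soy agar with sodium azide 150 µg/ml and sulfamethoxazole 180 µg/ml. […] MICs were read by CLSI agar dilution (M7-A7) and interpreted per M100-S17.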

[3] = tested on: Enterobacter cloacae; test: Antimicrobial activity against aac(6')-Ib-cr-negative Enterobacter cloacae FJ67 harboring […] and qnrS genes by agar dilution method in presence of Tazobactam; assay type: functional
In short: (§2)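 MICs were determined by the CLSI agar dilution method (M7-A7) and interpreted against CLSI M100-S17 breakpoints.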

[4] = tested on: Enterobacter cloacae; test: Antimicrobial activity against aac(6')-Ib-cr-negative Enterobacter cloacae GZ47 harboring qnrB and qnrS genes by agar dilution method in presence of Tazobactam; assay type: functional; in short: as §2
[5] = tested on: Enterobacter cloacae; test: Antimicrobial activity against aac(6')-Ib-cr-negative Enterobacter cloacae GZ51 harboring qnrA gene by agar dilution method in presence of Tazobactam; assay type: functional; in short: as §2
[6] = tested on: Escherichia coli; test: Antimicrobial activity against aac(6')-Ib-cr-negative Escherichia coli PU12T harboring wild-type GyrA, GyrB, ParC and qnrS genes by agar dilution method; assay type: functional; in short: as §2
[7] = tested on: Escherichia coli; test: Antimicrobial activity against aac(6')-Ib-cr-negative Escherichia coli PU12T harboring wild-type GyrA, GyrB, ParC and qnrS genes by agar dilution method in presence of clavulanic acid; assay type: functional
In short: (§3)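 Transconjugants came from conjugation of qnr and/or aac(6')-Ib-cr-carrying donors with azide-resistant E. coli J53. […] MICs were determined by CLSI agar dilution (M7-A7) and interpreted by M100-S17.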

[8] = tested on: Citrobacter freundii; test: Antimicrobial activity against aac(6')-Ib-cr-positive Citrobacter freundii PU55 harboring GyrA T83I, ParC S80I mutant, wild-type GyrB, qnrA genes by agar dilution method; assay type: functional; in short: as §2
[9] = tested on: Citrobacter freundii; test: Antimicrobial activity against aac(6')-Ib-cr-positive Citrobacter freundii PU55T harboring wild-type GyrA, ParC, GyrB and qnrA genes by agar dilution method
[10] = tested on: Enterobacter cloacae; test: Antimicrobial activity against aac(6')-Ib-cr-negative Enterobacter cloacae SH39 harboring GyrA S83I, ParC S80I mutant, wild-type GyrB and qnrA genes by agar dilution method; assay type: functional
[11] = tested on: Klebsiella pneumoniae; test: Antimicrobial activity against aac(6')-Ib-cr-negative Klebsiella pneumoniae SY22 harboring GyrA S83I, ParC S80I mutant, wild-type GyrB and qnrS genes by agar dilution method in presence of clavulanic acid; assay type: functional
In short: (§4)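 MICs were determined by CLSI agar dilution (M7-A7) and interpreted by CLSI M100-S17 breakpoints. The curator's line names the β-lactamase inhibitor added.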

[12] = tested on: Klebsiella pneumoniae; test: Antimicrobial activity against aac(6')-Ib-cr-positive Klebsiella pneumoniae SY26T harboring wild-type GyrA, ParC, GyrB and qnrB genes by agar dilution method; assay type: functional
In short: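 Transconjugants were made by conjugating a qnr/aac(6')-Ib-cr donor with azide-resistant E. coli J53. MICs were read by CLSI agar dilution (M7-A7) and interpreted per M100-S17.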

[13] = tested on: Klebsiella pneumoniae; test: Antimicrobial activity against aac(6')-Ib-cr-positive Klebsiella pneumoniae SY26T harboring wild-type GyrA, ParC, GyrB and qnrB genes by agar dilution method in presence of clavulanic acid; assay type: functional; in short: as §3
[14] = tested on: Citrobacter freundii; test: Antimicrobial activity against aac(6')-Ib-cr-positive Citrobacter freundii TJ15T harboring wild-type GyrA, ParC, GyrB genes by agar dilution method in presence of clavulanic acid; assay type: functional; in short: as §2
[15] = tested on: Enterobacter cloacae; test: Antimicrobial activity against aac(6')-Ib-cr-negative Enterobacter cloacae WH42 harboring wild-type GyrA, ParC, GyrB and qnrA genes by agar dilution method; assay type: functional
[16] = tested on: Enterobacter cloacae; test: Antimicrobial activity against aac(6')-Ib-cr-negative Enterobacter cloacae WH42T harboring qnrA gene by agar dilution method; assay type: functional
[17] = tested on: Escherichia coli; test: Antimicrobial activity against aac(6')-Ib-cr-positive Escherichia coli FJ3 harboring GyrA S83L, ParC S80R mutant, wild-type GyrB and qnrB genes by agar dilution method in presence of clavulanic acid; assay type: functional; in short: as §4
[18] = tested on: Escherichia coli; test: Antimicrobial activity against aac(6')-Ib-cr-positive Escherichia coli FJ3T harboring wild-type GyrA, ParC, GyrB and qnrB genes by agar dilution method
[19] = tested on: Escherichia coli; test: Antimicrobial activity against aac(6')-Ib-cr-positive Escherichia coli FJ3T harboring wild-type GyrA, ParC, GyrB and qnrB genes by agar dilution method in presence of clavulanic acid; assay type: functional; in short: as §3
[20] = tested on: Enterobacter cloacae; test: Antimicrobial activity against aac(6')-Ib-cr-negative Enterobacter cloacae FJ61T harboring qnrS gene by agar dilution method; assay type: functional
[21] = tested on: Enterobacter cloacae; test: Antimicrobial activity against aac(6')-Ib-cr-negative Enterobacter cloacae FJ61T harboring qnrS gene by agar dilution method in presence of clavulanic acid; assay type: functional; in short: as §3
[22] = tested on: Enterobacter cloacae; test: Antimicrobial activity against aac(6')-Ib-cr-negative Enterobacter cloacae FJ67 harboring […] and qnrS genes by agar dilution method in presence of clavulanic acid; assay type: functional; in short: as §2
[23] = tested on: Klebsiella pneumoniae; test: Antimicrobial activity against aac(6')-Ib-cr-positive Klebsiella pneumoniae GZ40T harboring qnrB gene by agar dilution method in presence of clavulanic acid; assay type: functional; in short: as §3
[24] = tested on: Enterobacter cloacae; test: Antimicrobial activity against aac(6')-Ib-cr-negative Enterobacter cloacae GZ47 harboring qnrB and qnrS genes by agar dilution method; assay type: functional
[25] = tested on: Enterobacter cloacae; test: Antimicrobial activity against aac(6')-Ib-cr-negative Enterobacter cloacae GZ47T harboring qnrB gene by agar dilution method in presence of clavulanic acid; assay type: functional; in short: as §2
[26] = tested on: Citrobacter freundii; test: Antimicrobial activity against aac(6')-Ib-cr-positive Citrobacter freundii JN1 harboring GyrA T83I, ParC S80I mutant, wild-type GyrB and qnrA genes by agar dilution method; assay type: functional; in short: as §2
[27] = tested on: Citrobacter freundii; test: Antimicrobial activity against aac(6')-Ib-cr-positive Citrobacter freundii JN1 harboring GyrA T83I, ParC S80I mutant, wild-type GyrB and qnrA genes by agar dilution method in presence of clavulanic acid; assay type: functional; in short: as §2
[28] = tested on: Citrobacter freundii; test: Antimicrobial activity against aac(6')-Ib-cr-positive Citrobacter freundii JN1T by agar dilution method; assay type: functional; in short: as §2
[29] = tested on: Klebsiella pneumoniae; test: Antimicrobial activity against aac(6')-Ib-cr-positive Klebsiella pneumoniae JN41T harboring qnrB gene by agar dilution method; assay type: functional; in short: as §1
[30] = tested on: Klebsiella pneumoniae; test: Antimicrobial activity against aac(6')-Ib-cr-positive Klebsiella pneumoniae JN41T harboring qnrB gene by agar dilution method in presence of clavulanic acid; assay type: functional; in short: as §3
[31] = tested on: Citrobacter freundii; test: Antimicrobial activity against aac(6')-Ib-cr-positive Citrobacter freundii JS33 harboring GyrA T83I mutant, wild-type ParC, GyrB, qnrA and qnrB genes by agar dilution method in presence of clavulanic acid; assay type: functional; in short: as §4
[32] = tested on: Citrobacter freundii; test: Antimicrobial activity against aac(6')-Ib-cr-positive Citrobacter freundii JS33T harboring qnrA gene by agar dilution method in presence of clavulanic acid; assay type: functional; in short: as §3

`CCN1CCN(C(=O)N[C@@H](C(=O)N[C@@H]2C(=O)N3[C@@H]2SC(C)(C)[C@@H]3C(=O)O)c2ccccc2)C(=O)C1=O` [PIPERACILLIN] was tested, and the MIC [1] was 4 µg/mL, the MIC [2] was 2 µg/mL and the MIC [3] was 1 µg/mL. For the same compound, the MIC [4] was 4 µg/mL and the MIC [5] was 2 µg/mL.

For `CO/N=C(\C(=O)N[C@@H]1C(=O)N2C(C(=O)O)=C(COC(C)=O)CS[C@H]12)c1csc(N)n1` [CEFOTAXIME], the MIC [6] was 16 µg/mL (≈ 35.1 µM), the MIC [7] was 0.032 µg/mL and the MIC [8] was 128 µg/mL (≈ 281 µM). The MIC [9] was 0.064 µg/mL (≈ 0.141 µM), the MIC [10] was 4 µg/mL (≈ 8.78 µM) and the MIC [11] was 0.064 µg/mL. For the same compound, the MIC [12] was 4 µg/mL (≈ 8.78 µM), the MIC [13] was 0.032 µg/mL and the MIC [14] was 0.125 µg/mL. It also gave an MIC [15] of 256 µg/mL (≈ 562 µM), an MIC [16] of 8 µg/mL (≈ 17.6 µM) and an MIC [17] of 0.032 µg/mL. For the same compound, the MIC [18] was 64 µg/mL (≈ 141 µM), the MIC [19] was 0.032 µg/mL and the MIC [20] was 0.032 µg/mL (≈ 0.0703 µM). The MIC [21] was 0.032 µg/mL, the MIC [22] was 0.25 µg/mL and the MIC [23] was 0.032 µg/mL. The MIC [24] was 64 µg/mL (≈ 141 µM), the MIC [25] was 0.5 µg/mL and the MIC [26] was over 256 µg/mL. The MIC [27] was 128 µg/mL, the MIC [28] was 8 µg/mL (≈ 17.6 µM) and the MIC [29] was 16 µg/mL (≈ 35.1 µM). The MIC [30] was 0.032 µg/mL, the MIC [31] was 64 µg/mL and the MIC [32] was 0.032 µg/mL.
